Tests used:
[1] = biological target: Mitogen-activated protein kinase 14 (Homo sapiens, UniProt Q16539); assay: Inhibition of recombinant p38alpha after 15 mins
Procedure, shortened: (§1)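 Each recombinant kinase was assayed with ATP at its own Km.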

[2] = Apparent permeability of the compound at pH 7.4 by PAMPA method; assay type: ADME
[3] = biological target: Glycogen synthase kinase-3 beta (Homo sapiens, UniProt P49841); assay: Inhibition of recombinant GSK3-beta after 15 mins; procedure, shortened: as §1
Chain of Glycogen synthase kinase-3 beta (P49841 whole entry): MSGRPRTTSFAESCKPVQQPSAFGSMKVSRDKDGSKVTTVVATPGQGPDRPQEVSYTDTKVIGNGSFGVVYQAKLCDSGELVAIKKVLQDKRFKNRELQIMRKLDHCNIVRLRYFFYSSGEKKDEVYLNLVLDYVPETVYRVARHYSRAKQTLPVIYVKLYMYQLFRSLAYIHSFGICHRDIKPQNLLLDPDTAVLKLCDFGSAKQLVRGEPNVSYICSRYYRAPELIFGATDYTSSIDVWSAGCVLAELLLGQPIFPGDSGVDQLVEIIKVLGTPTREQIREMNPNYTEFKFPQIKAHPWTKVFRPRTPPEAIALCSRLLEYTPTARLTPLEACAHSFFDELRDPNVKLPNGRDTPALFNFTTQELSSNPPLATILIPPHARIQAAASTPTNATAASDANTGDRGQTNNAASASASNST

[4] = biological target: T1, Inhibitor of nuclear factor kappa-B kinase subunit beta (Homo sapiens, UniProt O14920); assay: Inhibition of purified His-tagged IKK-beta after 15 mins
T1 sequence (O14920 whole entry): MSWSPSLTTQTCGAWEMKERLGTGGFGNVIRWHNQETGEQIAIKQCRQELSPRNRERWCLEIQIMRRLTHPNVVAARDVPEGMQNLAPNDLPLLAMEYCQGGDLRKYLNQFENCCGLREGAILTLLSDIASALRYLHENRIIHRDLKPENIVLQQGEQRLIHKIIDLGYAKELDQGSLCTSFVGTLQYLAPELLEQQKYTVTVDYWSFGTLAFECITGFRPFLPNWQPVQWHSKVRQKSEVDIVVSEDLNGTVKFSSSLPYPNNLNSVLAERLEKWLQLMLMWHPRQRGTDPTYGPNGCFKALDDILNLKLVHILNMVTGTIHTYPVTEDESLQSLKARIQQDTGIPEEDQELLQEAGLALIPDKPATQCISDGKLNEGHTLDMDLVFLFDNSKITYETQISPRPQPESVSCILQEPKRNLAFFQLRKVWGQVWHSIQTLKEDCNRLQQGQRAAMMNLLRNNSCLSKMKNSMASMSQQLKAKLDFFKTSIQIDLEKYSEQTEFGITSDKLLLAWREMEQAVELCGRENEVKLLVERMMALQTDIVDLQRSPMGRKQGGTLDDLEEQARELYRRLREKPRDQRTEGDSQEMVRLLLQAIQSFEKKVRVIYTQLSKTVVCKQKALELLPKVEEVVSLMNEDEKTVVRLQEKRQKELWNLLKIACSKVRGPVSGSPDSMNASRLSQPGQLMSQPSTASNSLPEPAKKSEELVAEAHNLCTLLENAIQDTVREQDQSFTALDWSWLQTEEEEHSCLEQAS

THP-1 = assay: Antiinflammatory activity in human THP1 cells assessed as inhibition of LPS-induced TNFalpha production after 4 hrs by ELISA; assay type: functional, cell-based; conditions: THP-1, 4 h
Procedure, shortened: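 THP-1 cells primed 3–4 days with 100 nM calcitriol in RPMI-1640 containing 10% FBS, then cultured overnight without calcitriol. Resuspended in RPMI-1640 with 25 mM HEPES at 1.5×10^5 cells/mL. Compound and E. coli O111:B4 LPS added together, 4 h at 37 °C in 5% CO2. TNFα measured in the centrifuged supernatant by ELISA.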

[5] = biological target: T2, Inhibitor of nuclear factor kappa-B kinase subunit alpha (Homo sapiens, UniProt O15111); assay: Inhibition of recombinant IKKalpha after 15 mins
T2 sequence (O15111 whole entry): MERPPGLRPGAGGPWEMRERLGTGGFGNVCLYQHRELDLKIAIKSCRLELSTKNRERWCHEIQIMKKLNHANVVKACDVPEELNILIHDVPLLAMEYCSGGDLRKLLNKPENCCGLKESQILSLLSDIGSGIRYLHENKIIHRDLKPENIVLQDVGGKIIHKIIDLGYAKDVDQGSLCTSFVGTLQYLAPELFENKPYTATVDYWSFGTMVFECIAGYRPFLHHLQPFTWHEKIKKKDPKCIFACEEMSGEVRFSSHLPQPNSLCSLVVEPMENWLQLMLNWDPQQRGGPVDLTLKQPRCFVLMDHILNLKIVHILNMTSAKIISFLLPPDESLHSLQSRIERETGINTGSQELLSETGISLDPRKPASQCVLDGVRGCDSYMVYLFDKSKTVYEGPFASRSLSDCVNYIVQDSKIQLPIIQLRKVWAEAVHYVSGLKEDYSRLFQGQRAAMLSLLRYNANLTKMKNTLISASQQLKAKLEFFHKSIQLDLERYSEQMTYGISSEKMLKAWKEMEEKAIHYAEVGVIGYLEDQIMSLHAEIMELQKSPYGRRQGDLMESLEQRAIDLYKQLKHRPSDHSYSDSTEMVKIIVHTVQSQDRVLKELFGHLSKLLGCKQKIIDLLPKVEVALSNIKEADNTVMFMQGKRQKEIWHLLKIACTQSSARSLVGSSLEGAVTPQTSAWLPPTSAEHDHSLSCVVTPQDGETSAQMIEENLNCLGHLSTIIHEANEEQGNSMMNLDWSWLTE

[6] = biological target: Cyclin-dependent kinase 2 (Homo sapiens, UniProt P24941); assay: Inhibition of recombinant CDK2 after 15 mins
[7] = biological target: Mitogen-activated protein kinase 10 (Homo sapiens, UniProt P53779); assay: Inhibition of recombinant JNK3 after 15 mins; procedure, shortened: as §1
Chain of Mitogen-activated protein kinase 10 (P53779 whole entry): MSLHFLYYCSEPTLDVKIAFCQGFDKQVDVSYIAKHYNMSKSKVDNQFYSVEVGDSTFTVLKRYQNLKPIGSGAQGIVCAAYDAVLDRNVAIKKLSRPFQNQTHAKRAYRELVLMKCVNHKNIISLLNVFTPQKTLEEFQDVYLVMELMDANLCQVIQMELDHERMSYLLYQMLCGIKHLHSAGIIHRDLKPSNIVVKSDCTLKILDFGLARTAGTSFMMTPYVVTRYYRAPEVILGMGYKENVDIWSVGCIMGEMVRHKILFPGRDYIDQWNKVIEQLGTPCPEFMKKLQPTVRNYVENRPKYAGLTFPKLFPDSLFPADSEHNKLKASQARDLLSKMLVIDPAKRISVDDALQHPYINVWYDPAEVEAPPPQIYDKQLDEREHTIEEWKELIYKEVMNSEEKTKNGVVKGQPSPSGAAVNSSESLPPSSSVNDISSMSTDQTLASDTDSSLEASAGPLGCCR

Chain of Mitogen-activated protein kinase 14 (Q16539 whole entry): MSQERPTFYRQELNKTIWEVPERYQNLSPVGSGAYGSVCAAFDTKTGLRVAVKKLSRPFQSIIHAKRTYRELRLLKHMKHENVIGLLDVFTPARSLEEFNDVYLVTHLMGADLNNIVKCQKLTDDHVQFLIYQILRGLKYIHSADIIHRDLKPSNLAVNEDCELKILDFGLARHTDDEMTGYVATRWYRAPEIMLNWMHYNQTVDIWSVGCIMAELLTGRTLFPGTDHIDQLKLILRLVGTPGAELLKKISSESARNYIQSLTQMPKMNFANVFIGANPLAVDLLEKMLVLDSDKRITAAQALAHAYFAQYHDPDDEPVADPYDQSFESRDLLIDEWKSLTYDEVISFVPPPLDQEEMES

CN(C)CCNC(=O)c1ccc(-c2cnc3ccc(NCC4CC4)nn23)cc1
IC50 [1]: > 100 µM
Papp [2]: > 50 ×10⁻⁶ cm/s
IC50 [3]: > 100 µM
IC50 [4]: 0.2 µM
IC50 (THP-1): 0.69 µM
IC50 [5]: > 100 µM
IC50 [6]: > 100 µM
IC50 [7]: > 100 µM

NC1CN(C(=O)c2ccc(-c3cnc4ccc(NCc5ccc(Cl)c(Cl)c5)nn34)cc2)C1
IC50 (THP-1): > 30 µM

O=C(NCC1CCNCC1)c1ccc(-c2cnc3ccc(NCc4ccc(Cl)c(Cl)c4)nn23)cc1
IC50 (THP-1): > 30 µM

CC(C)Nc1ccc2ncc(-c3ccc(C(=O)NC[C@@H]4CCCN4)cc3)n2n1
IC50 [4]: 0.27 µM
IC50 (THP-1): 1.7 µM

O=C(NC[C@@H]1CCCN1)c1ccc(-c2cnc3ccc(NCc4ccc(Cl)c(Cl)c4)nn23)cc1
IC50 [1]: > 100 µM
Papp [2]: < 2 ×10⁻⁶ cm/s
IC50 [3]: > 100 µM
IC50 [4]: 0.32 µM
IC50 (THP-1): 4 µM
IC50 [5]: 2.2 µM
IC50 [6]: 95 µM
IC50 [7]: > 100 µM

O=C(NCCN1CCCC1)c1ccc(-c2cnc3ccc(NCc4ccc(Cl)c(Cl)c4)nn23)cc1
IC50 [1]: > 100 µM
IC50 [3]: > 100 µM
IC50 [4]: 0.59 µM
IC50 (THP-1): > 30 µM
IC50 [5]: 4.6 µM
IC50 [6]: > 100 µM
IC50 [7]: 90 µM

O=C(NC[C@@H]1CCCN1)c1ccc(-c2cnc3ccc(NCc4cccc(Cl)c4)nn23)cc1
IC50 [1]: > 100 µM
Papp [2]: < 2 ×10⁻⁶ cm/s
IC50 [3]: > 100 µM
IC50 [4]: 0.19 µM
IC50 (THP-1): 2.7 µM
IC50 [5]: > 4 µM
IC50 [6]: > 100 µM
IC50 [7]: 78 µM

CC(=O)NCCNc1ccc2ncc(-c3ccc(C(=O)NC[C@@H]4CCCN4)cc3)n2n1
IC50 (THP-1): > 30 µM

CN1CCN(C(=O)c2ccc(-c3cnc4ccc(NCc5ccc(Cl)c(Cl)c5)nn34)cc2)CC1
IC50 (THP-1): 12 µM

CCNC(=O)c1ccc(-c2cnc3ccc(NCc4ccc(Cl)c(Cl)c4)nn23)cc1
IC50 [4]: 27 µM
IC50 (THP-1): 27 µM

CN(C)CCNC(=O)c1ccc(-c2cnc3ccc(NCc4ccc(Cl)c(Cl)c4)nn23)cc1
IC50 [3]: > 100 µM
IC50 (THP-1): > 30 µM
IC50 [6]: > 100 µM

NCCNC(=O)c1ccc(-c2cnc3ccc(NCc4ccc(Cl)c(Cl)c4)nn23)cc1
IC50 (THP-1): 2.4 µM

O=C(NCCN1CCOCC1)c1ccc(-c2cnc3ccc(NCc4ccc(Cl)c(Cl)c4)nn23)cc1
IC50 [4]: > 30 µM

O=C(NC[C@@H]1CCCN1)c1ccc(-c2cnc3ccc(NCCO)nn23)cc1
IC50 (THP-1): > 30 µM

O=C(NCCN1CCCCC1)c1ccc(-c2cnc3ccc(NCc4ccc(Cl)c(Cl)c4)nn23)cc1
IC50 (THP-1): > 30 µM

O=C(NC[C@@H]1CCCN1)c1ccc(-c2cnc3ccc(NCCc4cnc[nH]4)nn23)cc1
IC50 [4]: 3 µM
IC50 (THP-1): > 30 µM

O=C(NC[C@@H]1CCCN1)c1ccc(-c2cnc3ccc(N[C@H]4CC[C@H](O)CC4)nn23)cc1
IC50 (THP-1): > 30 µM

CC(N)CNC(=O)c1ccc(-c2cnc3ccc(NCC4CC4)nn23)cc1 (stereo not drawn)
IC50 [4]: 0.31 µM
IC50 (THP-1): 1.5 µM

O=C(NC[C@@H]1CCCN1)c1ccc(-c2cnc3ccc(NCC4CC4)nn23)cc1
IC50 [1]: > 100 µM
Papp [2]: < 2 ×10⁻⁶ cm/s
IC50 [3]: > 100 µM
IC50 [4]: 0.055 µM
IC50 (THP-1): 0.69 µM
IC50 [5]: 40 µM
IC50 [6]: > 100 µM
IC50 [7]: > 100 µM

O=C(NC[C@@H]1CCCN1)c1ccc(-c2cnc3ccc(NCCCn4ccnc4)nn23)cc1
IC50 [4]: 0.38 µM
IC50 (THP-1): > 30 µM

CN(C)CCCNC(=O)c1ccc(-c2cnc3ccc(NCc4ccc(Cl)c(Cl)c4)nn23)cc1
IC50 (THP-1): > 30 µM

CNc1ccc2ncc(-c3ccc(C(=O)NC[C@@H]4CCCN4)cc3)n2n1
IC50 (THP-1): 29 µM

NCCCNC(=O)c1ccc(-c2cnc3ccc(NCc4ccc(Cl)c(Cl)c4)nn23)cc1
IC50 (THP-1): 4.7 µM

O=C(NC[C@@H]1CCCN1)c1ccc(-c2cnc3ccc(NC4CC4)nn23)cc1
IC50 (THP-1): 3.2 µM

O=C(c1ccc(-c2cnc3ccc(NCC4CC4)nn23)cc1)N1CCC[C@H]1CN1CCCC1
IC50 [4]: 5.1 µM

NC(=O)c1ccc(-c2cnc3ccc(NCc4ccc(Cl)c(Cl)c4)nn23)cc1
IC50 (THP-1): 1.7 µM

CCN(CC)CCNC(=O)c1ccc(-c2cnc3ccc(NCC4CC4)nn23)cc1
IC50 (THP-1): 1.2 µM

CCN1CCC[C@H]1CNC(=O)c1ccc(-c2cnc3ccc(NCC4CC4)nn23)cc1
IC50 (THP-1): 0.49 µM

O=C(NC1CCNC1)c1ccc(-c2cnc3ccc(NCc4ccc(Cl)c(Cl)c4)nn23)cc1 (stereo not drawn)
IC50 (THP-1): 6.5 µM

O=C(c1ccc(-c2cnc3ccc(NCC4CC4)nn23)cc1)N1CCC[C@@H]1CN1CCCC1
IC50 [4]: 0.16 µM
IC50 (THP-1): 2.1 µM

CN(C)CCN(C)C(=O)c1ccc(-c2cnc3ccc(NCc4ccc(Cl)c(Cl)c4)nn23)cc1
IC50 (THP-1): 15 µM

O=C(NC[C@@H]1CCCN1)c1ccc(-c2cnc3ccc(N4CCOCC4)nn23)cc1
IC50 [4]: > 30 µM

O=C(NC[C@@H]1CCCN1)c1ccc(-c2cnc3ccc(NCc4ccccc4)nn23)cc1
IC50 (THP-1): 3.7 µM

O=C(NCCNc1ccccc1)c1ccc(-c2cnc3ccc(NCc4ccc(Cl)c(Cl)c4)nn23)cc1
IC50 (THP-1): > 30 µM

O=C(NC[C@@H]1CCCN1)c1ccc(-c2cnc3ccc(NCCCO)nn23)cc1
IC50 (THP-1): > 30 µM

O=C(NC[C@@H]1CCCN1)c1ccc(-c2cnc3ccc(N4CCC(O)CC4)nn23)cc1
IC50 [4]: > 30 µM

O=C(NC1CCNCC1)c1ccc(-c2cnc3ccc(NCc4ccc(Cl)c(Cl)c4)nn23)cc1
IC50 (THP-1): 4.4 µM

CC(C)(N)CNC(=O)c1ccc(-c2cnc3ccc(NCc4ccc(Cl)c(Cl)c4)nn23)cc1
IC50 (THP-1): 6.5 µM

CN1CCC[C@H]1CNC(=O)c1ccc(-c2cnc3ccc(NCC4CC4)nn23)cc1
IC50 [4]: 0.11 µM
IC50 (THP-1): 1.3 µM

CN(C)CCN(C)C(=O)c1ccc(-c2cnc3ccc(NCC4CC4)nn23)cc1
IC50 (THP-1): 2.4 µM

CC(CN(C)C)NC(=O)c1ccc(-c2cnc3ccc(NCC4CC4)nn23)cc1 (stereo not drawn)
IC50 (THP-1): 2.1 µM

O=C(NC[C@@H]1CCNC1)c1ccc(-c2cnc3ccc(NCc4ccc(Cl)c(Cl)c4)nn23)cc1
IC50 [4]: 10 µM
IC50 (THP-1): 17 µM

O=C(c1ccc(-c2cnc3ccc(NCc4ccc(Cl)c(Cl)c4)nn23)cc1)N1CCC(N2CCCC2)CC1
IC50 [4]: 1.4 µM
IC50 (THP-1): > 30 µM

O=C(NC[C@@H]1CCCCN1)c1ccc(-c2cnc3ccc(NCC4CC4)nn23)cc1
IC50 (THP-1): 1.5 µM

CN(C)c1ccc2ncc(-c3ccc(C(=O)NC[C@@H]4CCCN4)cc3)n2n1
IC50 (THP-1): 20 µM

O=C(NCc1ccccn1)c1ccc(-c2cnc3ccc(NCc4ccc(Cl)c(Cl)c4)nn23)cc1
IC50 (THP-1): > 30 µM

O=C(NC[C@H]1CCCN1)c1ccc(-c2cnc3ccc(NCC4CC4)nn23)cc1
IC50 [4]: 0.1 µM
IC50 (THP-1): 1.6 µM
